Source: PubChem BioAssay (Johns Hopkins Ion Channel Center)
TRPC4 PAM = positive allosteric modulators of TRPC4, primary screen, cell-based, mouse TRPC4beta, HEK293 mu-opioid, Fluo-4 calcium; DAMGO EC20, Fluo-4 Ca2+ flux; active compounds read high; 310,000 compounds, 0.42% hits; Short transient receptor potential channel 4 (Mus musculus), Q9QUQ5; B-score at 10 µM; AID 2227, 2009;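 active = B-score of calcium response area above 5 SD of library B-scores, with initial fluorescence ratio within 5 SD of library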
TRPC6 act = mouse TRPC6 channel activators, primary screen, cell-based, HEK293, membrane potential dye; Short transient receptor potential channel 6 (Mus musculus), Q61143; HEK293-TRPC6 membrane potential dye fluorescence; active compounds read high; B-score at 10 µM; 310,000 compounds, 0.13% hits;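 active = B-score of the integrated fluorescence ratio above library mean plus 3 SD, and starting fluorescence ratio within library mean plus 5 SD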;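 also: higher score means more depolarization so channel activation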
Target sequence (Q61143 whole entry, looked up): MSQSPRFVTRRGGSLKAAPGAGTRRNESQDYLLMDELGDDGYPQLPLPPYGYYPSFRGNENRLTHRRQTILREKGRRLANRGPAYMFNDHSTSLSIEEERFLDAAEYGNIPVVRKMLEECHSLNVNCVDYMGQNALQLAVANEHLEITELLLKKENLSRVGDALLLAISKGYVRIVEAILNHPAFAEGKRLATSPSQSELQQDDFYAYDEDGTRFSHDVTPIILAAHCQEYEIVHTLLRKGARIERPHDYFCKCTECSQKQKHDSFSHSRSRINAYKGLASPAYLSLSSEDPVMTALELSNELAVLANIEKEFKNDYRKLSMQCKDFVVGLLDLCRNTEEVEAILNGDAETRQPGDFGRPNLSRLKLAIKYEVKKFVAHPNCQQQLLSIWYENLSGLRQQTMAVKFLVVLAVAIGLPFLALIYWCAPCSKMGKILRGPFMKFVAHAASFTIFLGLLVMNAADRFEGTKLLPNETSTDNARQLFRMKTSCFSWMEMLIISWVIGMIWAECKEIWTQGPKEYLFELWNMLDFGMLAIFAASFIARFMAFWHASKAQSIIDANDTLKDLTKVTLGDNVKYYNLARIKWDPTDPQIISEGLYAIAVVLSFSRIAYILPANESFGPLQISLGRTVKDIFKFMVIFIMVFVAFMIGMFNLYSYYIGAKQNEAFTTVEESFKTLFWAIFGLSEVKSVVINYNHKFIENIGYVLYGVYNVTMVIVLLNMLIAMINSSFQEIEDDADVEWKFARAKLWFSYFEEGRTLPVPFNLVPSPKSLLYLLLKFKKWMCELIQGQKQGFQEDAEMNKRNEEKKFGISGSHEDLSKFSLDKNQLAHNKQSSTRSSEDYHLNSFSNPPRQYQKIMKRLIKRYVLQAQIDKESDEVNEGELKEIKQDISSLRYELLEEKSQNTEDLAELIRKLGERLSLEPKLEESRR
TRPC6 inhibitor = mouse TRPC6 channel inhibitors, primary screen, cell-based, HEK293, membrane potential dye | ACh-evoked depolarization; active compounds read low | 310,000 compounds, 1.1% hits | B-score at 10 µM | Short transient receptor potential channel 6 (Mus musculus), Q61143;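 active = B-score under library mean minus 3 SD, initial fluorescence not abnormally high, positive integrated signal ratio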;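 also: B-score derived from integrated fluorescence ratio over the kinetic read; more negative B-score means stronger inhibition of depolarization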
TRPC4 agonist = activators of mouse TRPC4 channel, primary screen, Fluo4 calcium, HEK293 TRPC4beta/mu-opioid cells | B-score at 10 µM | Fluo4 calcium fluorescence; active compounds read high | 310,000 compounds, 0.49% hits | AID 2237, 2010 | Short transient receptor potential channel 4 (Mus musculus), Q9QUQ5;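 active = B-score above 5 SD of library B-scores, and initial fluorescence ratio not above library mean plus 5 SD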;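 also: positive B-score marks a calcium rise read as TRPC4 activation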
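Assay system: HEK293 stable line with TRPC4beta plus mu-opioid receptor. Times: dye 45 min RT, read 110 s. Measured by: kinetic Fluo4 calcium fluorescence. Measure: B score of integrated ratio. Controls: assay buffer as low control, maximal DAMGO as high control.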
TRPC4 inh = inhibitors of mouse TRPC4 channel, primary screen, Fluo4 calcium, HEK293 TRPC4beta/mu-opioid cells. Short transient receptor potential channel 4 (Mus musculus), Q9QUQ5. DAMGO-evoked Fluo4 calcium flux; active compounds read low. B-score at 10 µM. 300,000 compounds, 0.39% hits;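 active = B-score over 3 SD under the library average, no early fluorescence shift, positive overall ratio signal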
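Assay system: HEK293 cells with stable TRPC4beta plus mu-opioid receptor expression. Dosing: single dose. Measured by: Fluo4 Ca2+ flux fluorescence. Also added: DAMGO in two steps, submaximal then maximal. Read-out: B score from integrated Fluo4 fluorescence ratio.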
TRPC4 spec 2 = second check of whether TRPC6 inhibitors also affect mouse TRPC4; shares compounds with TRPC6 inhibitor; HEK293 TRPC4/MOR, membrane potential dye fluorescence; channel activated by saturating DAMGO dose; inhibition, % at 10 µM; 920 compounds, 42% hits;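 active = compounds whose fluorescence signal differed from control wells by over 3 SD, either direction, in both duplicate plates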
TRPC4 spec = mouse TRPC4 modulation by TRPC6 hits, confirmation, selectivity assay for TRPC6 inhibitor project, cell-based, HEK293 TRPC4/mu-opioid, membrane potential dye. shares compounds with TRPC6 inhibitor. membrane potential fluorescence. activity change, negative = inhibition, % at 10 µM. 920 compounds, 61% hits. AID 2777, 2010;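 active = rise or fall in signal beyond 3 SD of buffer-only wells in both replicate plates, either sign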;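 also: integrated kinetic ratio of fluorescence range over baseline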
HEK293 MPD ctr 2-1 = nonspecific membrane potential effects, parental HEK293, confirmation, counter-screen for TRPC6 inhibitor project, cell-based, second counter screen. shares compounds with TRPC6 inhibitor. parental HEK293 membrane potential dye fluorescence; maximal acetylcholine challenge after compound addition. signal change vs control, % at 10 µM. 920 compounds, 31% hits. AID 2779, 2010;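 active = membrane potential signal moving either way by over 3 SD of the maximum-effect control, in both duplicate plates, meaning non-specific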
HEK293 MPD ctr-1 = membrane potential modulation in parental HEK293, confirmation, counter-screen for TRPC6 inhibitor project, cell-based; shares compounds with TRPC6 inhibitor; parental HEK293 membrane potential dye fluorescence; membrane potential signal change, % at 10 µM; 920 compounds, 60% hits; AID 2780, 2010;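 active = membrane potential signal shifting up or down by more than 3 SD of buffer-only wells, on both duplicate plates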
HEK293 MPD ctr-2 = parental HEK293 membrane potential modulation, confirmation, counter-screen for TRPC6 modulator project, cell-based. shares compounds with TRPC6 inhibitor. membrane potential dye fluorescence. membrane potential signal change, % at 10 µM. 2,400 compounds, 51% hits;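 active = membrane potential signal moves up or down beyond 5 SD from buffer-only wells, on both duplicate plates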
HEK293 MPD ctr 2-2 = parental HEK293 nonspecific activity of TRPC6 modulators, second screen; shares compounds with TRPC6 inhibitor; membrane potential dye fluorescence; after compound, maximal acetylcholine stimulation; inhibition, % at 10 µM; 2,400 compounds, 14% hits;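 active = membrane potential signal drops by more than 5 SD from the mean control signal, in both duplicate plates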
TRPC4 ctr mod = TRPC4 modulation by TRPC6 hit compounds, confirmation, selectivity assay for TRPC6 modulator project, cell-based, HEK293 TRPC4/mu-opioid, membrane potential dye, mouse; shares compounds with TRPC6 inhibitor; membrane potential fluorescence; percent change from control (negative = decrease, positive = increase), % at 10 µM; 2,400 compounds, 69% hits; AID 488927, 2010;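 active = membrane potential signal moved up or down beyond 5 SD of buffer control wells, in both duplicate plates, actives on both sides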
TRPC4 ctr inh 2 = mouse TRPC4 off-target activity of TRPC6 modulators, second screen. HEK293 TRPC4/mu-opioid, membrane potential dye fluorescence; stimulated with maximal-effect DAMGO. 2,400 compounds, 55% hits. shares compounds with TRPC6 inhibitor. AID 488928. inhibition, % at 10 µM;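 active = drop in membrane potential signal beyond 5 SD of the control wells in both duplicate plates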;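 also: TRPC4 counter screen for TRPC6 hits run under conditions tuned for TRPC6 not TRPC4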
TRPC6 inh conf = mouse TRPC6 channel inhibitors, confirmation, HEK293 cells, membrane potential dye, duplicate. inhibition, % at 10 µM. AID 488960, 2010. shares compounds with TRPC6 inhibitor. 3,300 compounds, 43% hits. ACh-evoked depolarization;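 active = fluorescence ratio falls more than 5 SD below the full-stimulation control mean, in both duplicate runs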;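 also: integrated fluorescence ratio of peak minus minimum over baseline after agonist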
TRPC6 act conf = mouse TRPC6 channel activators, confirmation, HEK293 cells, membrane potential dye, duplicate; shares compounds with TRPC6 inhibitor; HEK293-TRPC6 membrane potential dye fluorescence, FDSS; activation, % at 10 µM; 2,800 compounds, 11% hits; AID 488961, 2010;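 active = ratio signal rise beyond 5 SD above unstimulated control wells' mean, seen in both duplicate runs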
Of the large screens only hits and unclear results are named; the others gave an inactive call (follow-up assays come after a bar, where shown). Sampled rows, rich in hits. Any-hit rate of the full collection: about 2.3%.

COC(=O)c1cc2ccsc2n1Cc1cc(=O)n2ccccc2n1	TRPC6 inhibitor -5.76 | HEK293 MPD ctr-2 inactive | HEK293 MPD ctr 2-2 inactive | TRPC4 ctr mod 8.5% | TRPC4 ctr inh 2 inactive | TRPC6 inh conf 56.0% | TRPC6 act conf inactive
CC(C)(C)c1cc(CCC(=O)NNC(=O)c2ccco2)cc(C(C)(C)C)c1O	none
CCOC(=O)/C(=N\O)C1=NC(C)(C)Cc2ccccc21	none
CCCCn1c(NCc2ccccc2O)nc2ccccc21	none
CC1=NN(C(=O)c2ccc(Cn3nc(C)c([N+](=O)[O-])c3C)cc2)C(O)(C(F)(F)F)C1 (stereo unspecified)	none
CCN1CCc2c(OCc3ccccc3)cccc2C1=O	TRPC6 inhibitor -5.6 | HEK293 MPD ctr-2 125.5% | HEK293 MPD ctr 2-2 inactive | TRPC4 ctr mod 21.0% | TRPC4 ctr inh 2 inactive | TRPC6 inh conf inactive
O=C(O)c1ccc(-c2ccc(/C=N/Nc3ccc([N+](=O)[O-])cc3)o2)cc1	TRPC4 PAM 19, TRPC6 act 43.4, TRPC4 agonist 121 | HEK293 MPD ctr-2 active | HEK293 MPD ctr 2-2 inactive | TRPC4 ctr mod 310.0% | TRPC4 ctr inh 2 inactive | TRPC6 inh conf inactive | TRPC6 act conf 484.0%
C=CCC1(N(C(C)=O)c2ccccc2C)CCCCC1	TRPC6 inhibitor -9.38 | TRPC4 spec 2 inactive | TRPC4 spec -0.4% | HEK293 MPD ctr 2-1 inactive | HEK293 MPD ctr-1 0.5% | TRPC6 inh conf inactive | TRPC6 act conf inactive
O=C(O)c1cc(S(=O)(=O)Nc2ccc3c(c2)OCCO3)c(Cl)cc1Cl	none
Cc1ccc(C(=O)Oc2oc(-c3ccco3)nc2C=Nc2ccc(Cl)cc2)cc1	none
CCN(CC)c1ccc(/C=N/N2CCN(Cc3ccccc3Cl)CC2)cc1	none
COC(=O)C(C)NC(=O)C1CCCN1C(=O)CNC(=O)OCc1ccccc1 (stereo unspecified)	none
COc1ccc(NC(=O)Cn2nc(C)c3ccccc3c2=O)cc1	none
CCN(CC)CCn1c(=N)n(CCO)c2ccccc21	none
Cc1ccc(/C=C/C(=O)Nc2cccnc2)o1	none
COC(=O)c1ccc(NC(=S)N2CCN(C)CC2)cc1	none
CN(C)CCNC(=O)c1sc2nc(-c3ccccc3)cc(C(F)(F)F)c2c1N	TRPC6 act 16, TRPC4 agonist 83 | HEK293 MPD ctr-2 312% | HEK293 MPD ctr 2-2 inactive | TRPC4 ctr mod 57% | TRPC4 ctr inh 2 45% | TRPC6 act conf 144%
Cc1ccc(C(=O)CSc2nnc(-c3cccnc3)n2N)cc1	none
COCCn1c(=NC(=O)c2nc3ccccc3s2)sc2cc(S(C)(=O)=O)ccc21	none
CCN(CC)CCn1c2ccccc2c2cnc(N=CN(C)C)c(C#N)c21	TRPC6 inhibitor -7.2 | TRPC4 spec 2 50% | TRPC4 spec -20% | HEK293 MPD ctr 2-1 inactive | HEK293 MPD ctr-1 -166% | TRPC6 inh conf inactive | TRPC6 act conf inactive
Clc1ccc(-c2nc3n(n2)Cc2ccccc2-3)cc1	none
COc1cc(/C=N/Nc2nncc3ccccc23)cc(OC)c1OC	TRPC6 inhibitor -7.9 | TRPC4 spec 2 inactive | TRPC4 spec -25% | HEK293 MPD ctr 2-1 inactive | HEK293 MPD ctr-1 -458% | TRPC6 inh conf inactive | TRPC6 act conf inactive
O=C(CCc1nc(-c2ccc(Cl)cc2)no1)OCc1ccc(Br)cc1	none
O=C1CCC(C(=O)N2CCC(CCO)CC2)CN1Cc1ccc(Cl)cc1 (stereo unspecified)	none
CCN(CC)CCN(C(=O)C1=COCCO1)c1nc2c(OC)ccc(OC)c2s1	TRPC6 inhibitor -5.41 | HEK293 MPD ctr-2 -104.0% | HEK293 MPD ctr 2-2 inactive | TRPC4 ctr mod -26.0% | TRPC4 ctr inh 2 69.0% | TRPC6 inh conf inactive | TRPC6 act conf inactive
